# In PMC3830715 (Biochemistry, 2013):
# T1: WT PDK1 PH domain (Homo sapiens, UniProt O15530)
# T1 sequence (O15530 459-550 limits assumed): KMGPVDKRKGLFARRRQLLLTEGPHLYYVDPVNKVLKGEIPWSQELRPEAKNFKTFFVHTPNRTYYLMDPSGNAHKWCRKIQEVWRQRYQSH
# T2: T513E PDK1 PH domain (Homo sapiens, UniProt O15530, T513E)
# T2 sequence (O15530 459-550 T513E limits assumed): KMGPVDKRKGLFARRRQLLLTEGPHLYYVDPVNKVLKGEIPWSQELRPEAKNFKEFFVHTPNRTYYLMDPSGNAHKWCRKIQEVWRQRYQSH
# Assays:
# WT PDK1 PH domain [1] = target: T1, WT PDK1 PH domain; type: binding; details: read-out: KD(IP6); free WT PH domain in solution, 25 °C, physiological buffer
# Procedure, shortened: (§1)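 Free PH domain, purified from Sf9 cells, was titrated with IP₆ in solution at 25 °C. The buffer was HEPES pH 7.4 with 140 mM KCl, 15 mM NaCl, 0.5 mM MgCl₂ and 10 mM DTT. Intrinsic Trp fluorescence was read at ex 284 nm / em 335 nm, slits 1/8 nm. K_DI came from a nonlinear least squares fit assuming homogeneous binding sites.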
# T513E PDK1 PH domain [2] = target: T2, T513E PDK1 PH domain; type: binding; details: read-out: KD(IP6); free T513E PH domain in solution, 25 °C, physiological buffer
# Procedure, shortened: as §1
# WT PDK1 PH domain [3] = target: T1, WT PDK1 PH domain; type: binding
# T513E PDK1 PH domain [4] = target: T2, T513E PDK1 PH domain; type: binding
# Procedure, shortened: (§2)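 PH domain (1 μM, from Sf9 cells) was rapidly mixed by stopped flow with plasma membrane-like SUVs (600 μM total lipid, 6 μM accessible PIP₃). Final concentrations were 0.5 μM protein and 3 μM PIP₃, at 25 °C in HEPES pH 7.4 buffer with 10 mM DTT. Trp-to-dansyl-PE FRET was monitored, and a single-exponential fit gave k_on(app). k_off was estimated from the measured K_D and k_on.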
# [5] = test system: WT and T513E PDK1 PH domains; type: binding, human; details: PC/PS/PIP3 74/24/2 supported bilayer (dioleoyl PIP3), SE n = 3
# WT PDK1 PH domain [6] = target: T1, WT PDK1 PH domain; type: binding; remark: listed apart in the source
# Procedure, shortened: as §2
# [7] = target: the molecule itself; test: single molecule TIRFM brightness analysis
molecule,measurement,setting,value
"O=P(O)(O)OC1C(OP(=O)(O)O)C(OP(=O)(O)O)C(OP(=O)(O)O)C(OP(=O)(O)O)C1OP(=O)(O)O (centres unmarked) [IP6, Inositol 1,2,3,4,5,6-hexakisphosphate]",Kd,WT PDK1 PH domain [1],9 ± 3 µM
same,Kd,T513E PDK1 PH domain [2],30 ± 11 µM
same,membrane-bound protein displaced,"WT PDK1 PH domain [3]; 1 mM IP6, WT PH domain on PIP3 target membranes",less than 5%
"CCCCCCCCCCCCCCCC(=O)OC[C@H](COP(=O)(O)OC1[C@H](O)[C@H](OP(=O)(O)O)C(OP(=O)(O)O)[C@H](OP(=O)(O)O)[C@H]1O)OC(=O)CCCCCCCCCCCCCCC (some centres unmarked) [PIP3, 1,2-dipalmitoylphosphatidylinositol 3,4,5-trisphosphate]",kon (app),"T513E PDK1 PH domain [4]; T513E PH domain 0.5 μM, 3 μM accessible PIP3, 25 °C",2.5e+06 ± 100000 M⁻¹ s⁻¹
same,koff (calc),"T513E PDK1 PH domain [4]; T513E PH domain, estimated from measured KD and kon",18 ± 5 ms ^−1
same,higher concentration of T513E PH domain needed relative to WT for same density of membrane-associated single particles (lower affinity for target PIP3 bilayer),[5],9.7 ± 1.9 fold
same,kon (app),"WT PDK1 PH domain [6]; WT PH domain 0.5 μM, 3 μM accessible PIP3, 25 °C",1.6e+06 ± 100000 M⁻¹ s⁻¹
same,koff (calc),"WT PDK1 PH domain [6]; WT PH domain, estimated from measured KD and kon",0.3 ± 0.2 ms ^−1
same,greater PIP3 membrane affinity of dimeric WT relative to monomeric T513E,WT PDK1 PH domain [3]; plasma membrane-like bilayers,35 fold
"O=P(O)(O)OC1[C@H](O)[C@H](OP(=O)(O)O)C(OP(=O)(O)O)[C@H](OP(=O)(O)O)[C@H]1O (some centres unmarked) [IP4, inositol 1,3,4,5-tetrakis(phosphate)]",higher affinity for IP4 than for IP6,WT PDK1 PH domain [3]; WT PH domain,80 fold
"human WT PDK1 PH domain, AF555-labeled (domain or fragment, UniProt O15530 409-556, looked up, Alexa Fluor 555 on the N-terminal Sfp labeling tag (enzymatic labeling, up to ~50% labeling efficiency)) GSNIEQYIHDLDSNSFELDLQFSEDEKRLLLEKQAGGNPWHQFVENNLILKMGPVDKRKGLFARRRQLLLTEGPHLYYVDPVNKVLKGEIPWSQELRPEAKNFKTFFVHTPNRTYYLMDPSGNAHKWCRKIQEVWRQRYQSHPDAAVQ",stoichiometry N,[7],2
